# Measurements from ChEMBL document CHEMBL1133453, “Further studies on nociceptin-related peptides: discovery of a new chemical template with antagonist activity on the nociceptin receptor” (J Med Chem, 2000).
# Calls of active or inactive are those of the source. The rule behind the calls is not given here. Numbered stars: 1 amine (or outer) side, 2 acyl side, 3 side chain; on linkers, the order of the positions; unused ones are H or OH. Square brackets hold non-standard residues; d marks the D form. Peptide text beside a SMILES is read from it. X5 = N[C@@H](Cc1ccc(O)cc1)CN(CC(=O)[*:2])[*:1]; X1 = CC(C)C[C@H](N)CN(CC(=O)[*:2])[*:1]; Nphe = O=C(O)CNCc1ccccc1
# Columns and labels:
# Mus musculus [1] = species on record: Mus musculus; test: Potency (Emax) against electrically evoked contraction (twitch response) in mouse vas deferens; NA means Inactive up to 10 uM; assay type: functional, organism-based
# Method in brief: (§1)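 Mouse vas deferens held in Mg2+-free Krebs at 33 °C under 0.3 g resting tension. Field stimulation through platinum electrodes with supramaximal 1-ms pulses at 0.1 Hz, twitches recorded isotonically. After about 2 h equilibration, cumulative concentration-response curves built in 0.5 log steps up to 10 µM. pEC50 taken as the concentration giving half-maximal effect. Mean of at least 3 experiments.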
# Mus musculus [2] = species on record: Mus musculus; test: Compound was tested for agonistic activity against electrically evoked contraction (twitch response) in mouse vas deferens; NA means Inactive up to 10 uM; assay type: functional, organism-based; method in brief: as §1
# Mus musculus [3] = species on record: Mus musculus; test: Compound was tested for the antagonistic activity on mouse vas deferens using NC(1-13)NH2 as agonist; NA means Inactive up to 10 uM; assay type: functional, organism-based
# Method in brief: (§2)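 Electrically stimulated mouse vas deferens (Mg2+-free Krebs, 33 °C, 0.1 Hz, 1-ms pulses). Antagonist at 10 µM added 15 min before a cumulative NC(1-13)NH2 concentration-response curve. pKB calculated with the Gaddum-Schild equation, assuming a slope of 1, from the concentration ratio. Mean of at least 3 experiments, with 95% confidence limits.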
# Nociceptin receptor [4] = biological target: T1, Nociceptin receptor (Mus musculus, UniProt P35377); test: Binding affinity towards Orphanin FQ receptor on mouse forebrain membranes was determined using [3H]-NC-NH2 as radioligand; parameters: species or system Membrane
# T1 sequence (P35377 whole entry): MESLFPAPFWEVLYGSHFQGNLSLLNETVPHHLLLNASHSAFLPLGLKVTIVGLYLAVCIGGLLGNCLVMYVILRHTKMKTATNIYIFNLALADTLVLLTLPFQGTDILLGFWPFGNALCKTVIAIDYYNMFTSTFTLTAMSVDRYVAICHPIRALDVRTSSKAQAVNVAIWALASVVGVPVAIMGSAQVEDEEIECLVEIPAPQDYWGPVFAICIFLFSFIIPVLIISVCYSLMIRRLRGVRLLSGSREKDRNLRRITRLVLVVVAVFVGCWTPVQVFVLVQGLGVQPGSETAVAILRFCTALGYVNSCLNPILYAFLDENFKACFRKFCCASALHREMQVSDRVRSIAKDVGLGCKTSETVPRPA
# Method in brief: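 Forebrain membranes from male Swiss mice (25-30 g), homogenized in 50 mM Tris HCl, 2 mM EDTA, 100 µM PMSF, pH 7.4, then preincubated 30 min at 37 °C. Competition against 0.5 nM [3H]NC-NH2 using 200 µg protein per assay, run in duplicate, 120 min at 25 °C. Bound ligand separated by GF/C filtration. Ki obtained by nonlinear least-squares fitting.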
# Mus musculus [5] = species on record: Mus musculus; test: Potency (Emax) against electrically evoked contraction (twitch response) in mouse vas deferens; assay type: functional; method in brief: as §1
# Mus musculus [6] = species on record: Mus musculus; test: Compound was tested for agonistic activity against electrically evoked contraction (twitch response) in mouse vas deferens; assay type: functional, organism-based; method in brief: as §1
# Nociceptin receptor [7] = biological target: T1, Nociceptin receptor; test: Affinity to nociceptin receptors on mouse forebrain membranes by [3H]NC-NH2 displacement.
# Method in brief: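 Forebrain membranes from male Swiss mice (25-30 g), homogenized in 50 mM Tris HCl, 2 mM EDTA, 100 µM PMSF, pH 7.4, then preincubated 30 min at 37 °C. Bound ligand separated by GF/C filtration. Ki obtained by nonlinear least-squares fitting.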
# Mus musculus [8] = species on record: Mus musculus; test: Potency (Emax) at 10 uM against electrically evoked contraction (twitch response) in mouse vas deferens; Slight effect (50% inhibition was detected at 10 uM); assay type: functional, organism-based; method in brief: as §1
# Mus musculus [9] = species on record: Mus musculus; test: Compound was tested for agonistic activity against electrically evoked contraction (twitch response) in mouse vas deferens; Slight effect (50% inhibition was detected at 10 uM); assay type: functional, organism-based; conditions: filed as partial agonist; method in brief: as §1
# Mus musculus [10] = species on record: Mus musculus; test: Compound was tested for the antagonistic activity on mouse vas deferens using NC(1-13)NH2 as agonist; assay type: functional; method in brief: as §2
Compound,Emax (Mus musculus [5]),EC50 (Mus musculus [6]),Ki (Nociceptin receptor [7]),further results
C[C@H](NC(=O)CNC(=O)[C@@H](NC(=O)[C@H](Cc1ccccc1)NC(=O)CNC(=O)CNC(=O)CNCc1ccccc1)[C@@H](C)O)C(=O)N[C@@H](CCCN=C(N)N)C(=O)N[C@@H](CCCCN)C(N)=O (H-[Nphe]GGFTGARK-NH2),,,,Emax (Mus musculus [1]): inactive; Log EC50 (Mus musculus [2]): inactive; pKB (Mus musculus [3]): inactive; Ki (Nociceptin receptor [4]): > 10 µM
C[C@H](NC(=O)CNC(=O)[C@@H](NC(=O)[C@H](Cc1ccccc1)NC(=O)CNC(=O)CNC(=O)[C@@H](N)CC1CCCCC1)[C@@H](C)O)C(=O)N[C@@H](CCCN=C(N)N)C(=O)N[C@@H](CCCCN)C(=O)N[C@@H](CO)C(=O)N[C@@H](C)C(=O)N[C@@H](CCCN=C(N)N)C(=O)N[C@@H](CCCCN)C(N)=O,-84%,12.6 nM,1 nM,
C[C@H](NC(=O)CNC(=O)[C@@H](NC(=O)[C@H](Cc1ccccc1)NC(=O)CNC(=O)CNC(=O)[C@@H](N)Cc1ccccc1)[C@@H](C)O)C(=O)N[C@@H](CCCN=C(N)N)C(=O)N[C@@H](CCCCN)C(=O)N[C@@H](CO)C(=O)N[C@@H](C)C(=O)N[C@@H](CCCN=C(N)N)C(N)=O (H-FGGFTGARKSAR-NH2),-79%,794 nM,25.1 nM,
CC(C)C[C@H](N)CNCC(=O)NCC(=O)N[C@@H](Cc1ccccc1)C(=O)N[C@H](C(=O)NCC(=O)N[C@@H](C)C(=O)N[C@@H](CCCN=C(N)N)C(=O)N[C@@H](CCCCN)C(=O)N[C@@H](CO)C(=O)N[C@@H](C)C(=O)N[C@@H](CCCN=C(N)N)C(=O)N[C@@H](CCCCN)C(N)=O)[C@@H](C)O (H-[X1]GFTGARKSARK-NH2),,,15.8 nM,Emax (Mus musculus [8]): Partially active; Log EC50 (Mus musculus [9]): Partial agonist; pKB (Mus musculus [10]): 5.4
Cc1ccc(C[C@H](N)C(=O)NCC(=O)NCC(=O)N[C@@H](Cc2ccccc2)C(=O)N[C@H](C(=O)NCC(=O)N[C@@H](C)C(=O)N[C@@H](CCCN=C(N)N)C(=O)N[C@@H](CCCCN)C(=O)N[C@@H](CO)C(=O)N[C@@H](C)C(=O)N[C@@H](CCCN=C(N)N)C(=O)N[C@@H](CCCCN)C(N)=O)[C@@H](C)O)cc1,-70%,2510 nM,200 nM,
C[C@H](NC(=O)CNC(=O)[C@@H](NC(=O)[C@H](Cc1ccccc1)NC(=O)CNC(=O)CNC(=O)[C@@H](N)Cc1ccc(O)cc1)[C@@H](C)O)C(=O)N[C@@H](CCCN=C(N)N)C(=O)N[C@@H](CCCCN)C(=O)N[C@@H](CO)C(=O)N[C@@H](C)C(=O)N[C@@H](CCCN=C(N)N)C(=O)N[C@@H](CCCCN)C(N)=O (H-YGGFTGARKSARK-NH2),-89%,25.1 nM,3.98 nM,
C[C@H](NC(=O)CNC(=O)[C@@H](NC(=O)[C@H](Cc1ccccc1)NC(=O)CNC(=O)CNC[C@@H](N)Cc1ccc(O)cc1)[C@@H](C)O)C(=O)N[C@@H](CCCN=C(N)N)C(=O)N[C@@H](CCCCN)C(=O)N[C@@H](CO)C(=O)N[C@@H](C)C(=O)N[C@@H](CCCN=C(N)N)C(=O)N[C@@H](CCCCN)C(N)=O (H-[X5]GFTGARKSARK-NH2),,,100 nM,Emax (Mus musculus [8]): Partially active; Log EC50 (Mus musculus [9]): Partial agonist; pKB (Mus musculus [10]): 5.7
